Measurements: ChEMBL document CHEMBL1671745 (Antimicrob Agents Chemother, 2010)
≈ marks a conversion by molar mass, not a printed value. One block for each molecule: values may come before it. Calls of active or inactive are those of the source. No cut-off for these calls is given here.

Experiments:
[1] = AUC (0 to 24 hrs) in Staphylococcus aureus in in vitro pharmacokinetic/pharmacodynamic model at 10 mg/kg every 24 hrs; type: ADME, organism-based; set-up: time < 24 hr, dose 10 mg/kg
Method in brief: (§1)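 Biofilm reactor with polystyrene coupons, simulating human free-drug profiles in supplemented Mueller-Hinton broth (calcium 25 μg/ml, magnesium 12.5 μg/ml) after a 40-h biofilm conditioning phase. Vancomycin was measured by fluorescence polarization immunoassay (lower limit 2 μg/ml). […] Half-life, AUC and peak were derived by the trapezoidal method.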

[2] = Half life in Staphylococcus aureus in in vitro pharmacokinetic/pharmacodynamic model at 10 mg/kg every 24 hrs; type: ADME, organism-based; set-up: dose 10 mg/kg; method in brief: as §1
Staphylococcus aureus [3] = experiment: fCmax in Staphylococcus aureus in in vitro pharmacokinetic/pharmacodynamic model at 10 mg/kg every 24 hrs; type: ADME, organism-based; set-up: dose 10 mg/kg; method in brief: as §1
Staphylococcus aureus [4] = experiment: Antimicrobial activity against methicillin-susceptible Staphylococcus aureus SH1000 assessed as inhibition of bacterial biofilm formation by CLSI broth microdilution method; type: functional
Staphylococcus aureus [5] = experiment: Antimicrobial activity against methicillin-susceptible Staphylococcus aureus SH1000 by CLSI broth microdilution method; type: functional
Staphylococcus aureus [6] = experiment: Antimicrobial activity against methicillin-resistant Staphylococcus aureus N315 by CLSI broth microdilution method; type: functional
Staphylococcus aureus [7] = experiment: Bactericidal activity against methicillin-resistant Staphylococcus aureus N315 in in vitro pharmacokinetic/pharmacodynamic model assessed as decrease in planktonic cell count at 10 mg/kg every 24 hrs measured after 48 hrs; type: functional, organism-based; set-up: dose 10 mg/kg
Method in brief: (§2)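 Biofilm reactor with polystyrene coupons. Conditioning: 24 h at 37°C in TSB with 1% glucose, then 16 h continuous flow of TSB with 10% glucose (30-min residence time). […] Coupons (biofilm cells, recovered by vortex/sonication) and medium (planktonic cells) sampled 0–72 h and plated on TSA. Limit of detection 2 log10 CFU/ml, extended to 1 by filtration. Duplicate models.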

Staphylococcus aureus [8] = experiment: Bactericidal activity against methicillin-resistant Staphylococcus aureus N315 planktonic cell in in vitro pharmacokinetic/pharmacodynamic model assessed as decrease in bacterial count at 10 mg/kg every 24 hrs; type: functional, organism-based; set-up: dose 10 mg/kg; method in brief: as §2
Staphylococcus aureus [9] = experiment: Bactericidal activity against Staphylococcus aureus in in vitro pharmacokinetic/pharmacodynamic model assessed as decrease in planktonic cell count at 10 mg/kg every 24 hrs; type: functional
Method in brief: (§3)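 Planktonic cells were sampled (≈1 ml) from the flow biofilm reactor at 0, 4, 8, 24, 32, 48, 56 and 72 h during simulated regimens in SMHB, with duplicate models. Samples were serially diluted or vacuum-filtered against carryover, spiral-plated on TSA, and grown 24 h at 37°C; detection limit 1–2 log10 CFU/ml. Bactericidal means a ≥3-log10 CFU/ml fall from the starting inoculum.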

Staphylococcus aureus [10] = experiment: Bactericidal activity against Staphylococcus aureus in in vitro pharmacokinetic/pharmacodynamic model assessed as decrease in biofilm bacterial count at 10 mg/kg every 24 hrs; type: functional
Method in brief: (§4)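 MSSA SH1000 or MRSA N315 biofilm was conditioned for 40 h (24 h batch in 1% glucose TSB at 37°C, then 16 h flow in 10% glucose TSB) on polystyrene coupons. Simulated regimens ran 72 h in SMHB, duplicate models. Three coupons per time point (0–72 h) were saline-washed, vortexed and sonicated, and drop-plated on TSA. Reduction is log10 CFU/ml versus start; ≥3-log10 counts as bactericidal.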

Staphylococcus aureus [11] = experiment: Bactericidal activity against methicillin-resistant Staphylococcus aureus N315 planktonic cell in in vitro pharmacokinetic/pharmacodynamic model assessed as decrease in bacterial count at 10 mg/kg every 24 hrs measured after 72 hrs; type: functional; method in brief: as §2
Staphylococcus aureus [12] = experiment: Bactericidal activity against methicillin-resistant Staphylococcus aureus N315 in in vitro pharmacokinetic/pharmacodynamic model assessed as decrease in biofilm bacterial count at 10 mg/kg every 24 hrs measured after 72 hrs; type: functional; method in brief: as §2
Staphylococcus aureus [13] = experiment: fCmax in Staphylococcus aureus in in vitro pharmacokinetic/pharmacodynamic model at 250 mg every 12 hrs; type: ADME, organism-based
[14] = Half life in Staphylococcus aureus in in vitro pharmacokinetic/pharmacodynamic model at 250 mg every 12 hrs; type: ADME, organism-based
[15] = AUC (0 to 24 hrs) in Staphylococcus aureus in in vitro pharmacokinetic/pharmacodynamic model at 250 mg every 12 hrs; type: ADME, organism-based; set-up: dose 250 mg, time < 24 hr
[16] = AUC (0 to 24 hrs) in Staphylococcus aureus in in vitro pharmacokinetic/pharmacodynamic model at 400 mg every 24 hrs; type: ADME, organism-based; set-up: time < 24 hr, dose 400 mg
Staphylococcus aureus [17] = experiment: fCmax in Staphylococcus aureus in in vitro pharmacokinetic/pharmacodynamic model at 400 mg every 24 hrs; type: ADME, organism-based
Staphylococcus aureus [18] = experiment: Bactericidal activity against Staphylococcus aureus in in vitro pharmacokinetic/pharmacodynamic model assessed as decrease in biofilm bacterial count at 400 mg every 24 hrs measured after 72 hrs; type: functional; method in brief: as §4
Staphylococcus aureus [19] = experiment: Bactericidal activity against Staphylococcus aureus in in vitro pharmacokinetic/pharmacodynamic model assessed as decrease in planktonic cell count at 400 mg every 24 hrs measured after 72 hrs; type: functional; method in brief: as §3
Staphylococcus aureus [20] = experiment: Bactericidal activity against Staphylococcus aureus in in vitro pharmacokinetic/pharmacodynamic model assessed as decrease in biofilm bacterial count at 400 mg every 24 hrs; type: functional; method in brief: as §4
Staphylococcus aureus [21] = experiment: Bactericidal activity against Staphylococcus aureus in in vitro pharmacokinetic/pharmacodynamic model assessed as decrease in planktonic cell count at 400 mg every 24 hrs; type: functional; method in brief: as §3
Staphylococcus aureus [22] = experiment: Antimicrobial activity against methicillin-resistant Staphylococcus aureus N315 assessed as inhibition of bacterial biofilm formation by CLSI broth microdilution method; type: functional
Method in brief: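 Biofilm MIC determined using the modified Calgary biofilm device method.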

Staphylococcus aureus [23] = experiment: fCmax in Staphylococcus aureus in in vitro pharmacokinetic/pharmacodynamic model at 600 mg every 24 hrs; type: ADME, organism-based
[24] = AUC (0 to 24 hrs) in Staphylococcus aureus in in vitro pharmacokinetic/pharmacodynamic model at 600 mg every 24 hrs; type: ADME, organism-based; set-up: dose 600 mg, time < 24 hr
[25] = AUC (0 to 24 hrs) in Staphylococcus aureus in in vitro pharmacokinetic/pharmacodynamic model; type: ADME, organism-based; set-up: time < 24 hr; method in brief: as §1
[26] = Half life in Staphylococcus aureus in in vitro pharmacokinetic/pharmacodynamic model; type: ADME, organism-based; method in brief: as §1
Staphylococcus aureus [27] = experiment: fCmax in Staphylococcus aureus in in vitro pharmacokinetic/pharmacodynamic model; type: ADME, organism-based; method in brief: as §1

SMILES: CCCCCCCCCC(=O)N[C@@H](Cc1c[nH]c2ccccc12)C(=O)N[C@H](CC(N)=O)C(=O)N[C@@H](CC(=O)O)C(=O)N[C@@H]1C(=O)NCC(=O)N[C@@H](CCCN)C(=O)N[C@@H](CC(=O)O)C(=O)N[C@H](C)C(=O)N[C@@H](CC(=O)O)C(=O)NCC(=O)N[C@H](CO)C(=O)N[C@@H]([C@H](C)CC(=O)O)C(=O)N[C@@H](CC(=O)c2ccccc2N)C(=O)O[C@@H]1C
AUC at 24 h [1]: 200000 ng·h/mL
half-life [2]: 8.21 h
fCmax (Staphylococcus aureus [3]): 11.79 µg/mL
MBIC (Staphylococcus aureus [4]): 2 µg/mL
MIC (Staphylococcus aureus [5]): 0.125 µg/mL (≈ 0.0771 µM)
MIC (Staphylococcus aureus [6]): 0.125 µg/mL (≈ 0.0771 µM)
Activity (Staphylococcus aureus [7]): inactive
Activity (Staphylococcus aureus [8]): Active
log10CFU/ml (Staphylococcus aureus [9]): 2.2
log10CFU/ml (Staphylococcus aureus [10]): 2.83
log10CFU/ml (Staphylococcus aureus [11]): 2.78
log10CFU/ml (Staphylococcus aureus [12]): 2.73

fCmax (Staphylococcus aureus [13]): 1.15 µg/mL
half-life [14]: 3.91 h
AUC at 24 h [15]: 6530 ng·h/mL
MIC (Staphylococcus aureus [5]): > 128 µg/mL
SMILES: CC[C@H]1OC(=O)[C@H](C)[C@@H](O[C@H]2C[C@@](C)(OC)[C@@H](O)[C@H](C)O2)[C@H](C)[C@@H](O[C@@H]2O[C@H](C)C[C@H](N(C)C)[C@H]2O)[C@](C)(OC)C[C@@H](C)C(=O)[C@H](C)[C@@H](O)[C@]1(C)O [CLARITHROMYCIN]
MBIC (Staphylococcus aureus [4]): >128 µg/mL

AUC at 24 h [16]: 44200 ng·h/mL
fCmax (Staphylococcus aureus [17]): 2.52 µg/mL
SMILES: COc1c(N2C[C@@H]3CCCN[C@@H]3C2)c(F)cc2c(=O)c(C(=O)O)cn(C3CC3)c12 [MOXIFLOXACIN]
log10CFU/ml (Staphylococcus aureus [18]): 4.06
log10CFU/ml (Staphylococcus aureus [19]): 4.04
log10CFU/ml (Staphylococcus aureus [20]): 2.38
log10CFU/ml (Staphylococcus aureus [21]): 2.33

SMILES: CO[C@H]1/C=C/O[C@@]2(C)Oc3c(C)c(O)c4c(O)c(c(/C=N/N5CCN(C)CC5)c(O)c4c3C2=O)NC(=O)/C(C)=C\C=C\[C@H](C)[C@H](O)[C@@H](C)[C@@H](O)[C@@H](C)[C@H](OC(C)=O)[C@@H]1C [RIFAMPIN]
MBIC (Staphylococcus aureus [22]): <0.0625 µg/mL
fCmax (Staphylococcus aureus [23]): 3.82 µg/mL
AUC at 24 h [24]: 19600 ng·h/mL
MIC (Staphylococcus aureus [6]): < 0.0625 µg/mL

SMILES: CN[C@H](CC(C)C)C(=O)N[C@H]1C(=O)N[C@@H](CC(N)=O)C(=O)N[C@H]2C(=O)N[C@H]3C(=O)N[C@H](C(=O)N[C@H](C(=O)O)c4cc(O)cc(O)c4-c4cc3ccc4O)[C@H](O)c3ccc(c(Cl)c3)Oc3cc2cc(c3O[C@@H]2O[C@H](CO)[C@@H](O)[C@H](O)[C@H]2O[C@H]2C[C@](C)(N)[C@H](O)[C@H](C)O2)Oc2ccc(cc2Cl)[C@H]1O [VANCOMYCIN]
AUC(0-t) at 24 h [25]: 193000 ng·h/mL
half-life [26]: 5.91 h
fCmax (Staphylococcus aureus [27]): 22.6 µg/mL
MBIC (Staphylococcus aureus [22]): 2 µg/mL
MIC (Staphylococcus aureus [6]): 0.25 µg/mL (≈ 0.173 µM)
